ChEMBL document CHEMBL1123636 (J Med Chem, 1987)
Where a SMILES comes first, the peptide text is derived from it. Side-chain parts run from the residue outwards. The star is where a group is joined. Oxymorphamine(6α) = CN1CC[C@]23c4c5ccc(O)c4O[C@H]2[C@@H](N*)CC[C@@]3(O)[C@H]1C5

What was measured:
[1] = species: Cavia porcellus; assay: Opioid agonist potencies was determined by electrically stimulated guinea pig ileum (GPI); type: functional
[2] = test system: Mus musculus; assay: Analgesic potency (antinociceptive activity) (administered icv) at peak time of 20 min in male Swiss-Webster mice; type: functional
Procedure, shortened: (§1)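 Intracerebroventricular dosing in male Swiss-Webster mice. Antinociception scored by the acetic acid writhing test at the peak time of analgesia, 10 or 20 min after injection depending on compound.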

[3] = target: T1, Mu-type opioid receptor (Cavia porcellus, UniProt P97266); assay: Binding affinity of Opioid receptor mu 1 by the displacement of mu-selective [3H]DAGO from brain membrane preparations.
T1 sequence (P97266 whole entry): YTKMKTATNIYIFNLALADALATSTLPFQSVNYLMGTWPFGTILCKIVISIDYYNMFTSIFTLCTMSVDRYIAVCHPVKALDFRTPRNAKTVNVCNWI
Procedure, shortened: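 Competitive displacement of the μ-selective radioligand [3H]DAGO from brain membrane preparations ([…]). Affinity taken from ligand displacement.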

[4] = species: Mus musculus; assay: Opioid agonist potencies was determined by mouse vas deferens (MVD); type: functional
[5] = species: Cavia porcellus; assay: Ke value for naloxone versus compound in the guinea pig ileum (GPI) in order to distinguish between mu- and delta-mediated effects; type: functional
Procedure, shortened: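 Electrically stimulated guinea pig ileum. Naloxone antagonism measured against each agonist and expressed as a Ke, used to tell μ- from δ- or κ-mediated effects.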

[6] = test system: Mus musculus; assay: Analgesic potency (antinociceptive activity) (administered icv) at peak time of 10 min in male Swiss-Webster mice; type: functional; procedure, shortened: as §1
[7] = target: T1, Mu-type opioid receptor; assay: Binding affinity of Opioid receptor mu 1 mu 1 by the displacement of mu-selective [3H]DAGO from brain membrane preparations.

| Compound | IC50 [1] | ED50 [2] | Ki [3] | IC50 [4] | Ke [5] | ED50 [6] | Ki [7] |
| --- | --- | --- | --- | --- | --- | --- | --- |
| CC(=O)N[C@H]1CC[C@@]2(O)[C@H]3Cc4ccc(O)c5c4[C@@]2(CCN3C)[C@H]1O5 | 136 nM | 5.4 nM | 1.81 nM | 166 nM | 0.88 nM | – | – |
| CC(=O)NCC(=O)NCC(=O)N[C@H]1CC[C@@]2(O)[C@H]3Cc4ccc(O)c5c4[C@@]2(CCN3C)[C@H]1O5 | 82.3 nM | 3.1 nM | 5.48 nM | 78 nM | 1.55 nM | – | – |
| H-YQGFL-OH | 210 nM | – | – | 123 nM | 1.63 nM | 84 nM | 21.7 nM |
| CC(C)C[C@H](NC(=O)[C@H](Cc1ccccc1)NC(=O)CNC(=O)[C@H](CCC(=O)NCC(=O)NCC(=O)N[C@H]1CC[C@@]2(O)[C@H]3Cc4ccc(O)c5c4[C@@]2(CCN3C)[C@H]1O5)NC(=O)[C@@H](N)Cc1ccc(O)cc1)C(=O)O (H-YE([Gly-Gly-Oxymorphamine(6α)])GFL-OH) | 57.2 nM | 5 nM | 11.1 nM | 47.7 nM | 1.32 nM | – | – |
| CN1CC[C@]23c4c5ccc(O)c4O[C@H]2C(=O)CC[C@@]3(O)[C@H]1C5 [OXYMORPHONE] | – | – | – | – | – | 24 nM | – |
| CC(C)C[C@H](NC(=O)[C@H](Cc1ccccc1)NC(=O)CNC(=O)[C@H](CCC(=O)NCC(=O)NCC(N)=O)NC(=O)[C@@H](N)Cc1ccc(O)cc1)C(=O)O (H-YE([Gly-Gly-NH2])GFL-OH) | 597 nM | – | 52.9 nM | 61.8 nM | 2.32 nM | 60 nM | – |
| CC(C)C[C@H](NC(=O)[C@H](Cc1ccccc1)NC(=O)CNC(=O)CNC(=O)[C@@H](N)Cc1ccc(O)cc1)C(=O)O [ENKEPHALIN] | – | – | – | – | 1.53 nM | – | – |
| CC(C)C[C@H](NC(=O)[C@H](Cc1ccccc1)NC(=O)CNC(=O)[C@H](CCC(=O)N[C@H]1CC[C@@]2(O)[C@H]3Cc4ccc(O)c5c4[C@@]2(CCN3C)[C@H]1O5)NC(=O)[C@@H](N)Cc1ccc(O)cc1)C(=O)O (H-YE(Oxymorphamine(6α))GFL-OH) | 7.5 nM | 0.7 nM | 19.1 nM | 26.9 nM | 1.02 nM | – | – |
